Key:
[1] = Toxicity in ip dosed rat; format: organism-based; settings: in vivo
[2] = tested on: Rattus norvegicus; assay: Anticonvulsant activity in rat assessed as protection against maximal electric shock-induced seizures at 40 mg/kg, ip; format: functional; settings: route intraperitoneal
In short: (§1)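 Rats dosed i.p.: test agents at 40 mg/kg, with a propylene glycol group at 0.5 mL. Maximal electroshock (MES) seizure test, scored as % seizure protection.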

[3] = tested on: Rattus norvegicus; assay: Toxicity in rat assessed as time spent on rotarod at 40 mg/kg, ip by rotarod test; format: organism-based; set-up: dose 40 mg/kg, route intraperitoneal; settings: in vivo
In short: (§2)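 Rats dosed i.p.: test agents at 40 mg/kg, with a propylene glycol group at 0.5 mL. Rotarod performance test, recorded as mean time in seconds on the rod.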

[4] = tested on: Rattus norvegicus; assay: Anticonvulsant activity in rat assessed as protection against maximal electric shock-induced seizures at 0.5 mL, ip; format: functional; in short: as §1
[5] = tested on: Rattus norvegicus; assay: Toxicity in rat assessed as time spent on rotarod at 0.5 mL, ip by rotarod test; format: organism-based; settings: in vivo; in short: as §2

Compound	LD50 [1]	Activity [2]	Time [3]	Activity [4]	Time [5]
CN(C)c1ccc(C2SCC(=O)N2c2nnc(Cn3c4ccccc4c4ccccc43)o2)cc1 (stereo not drawn)	> 1000 mg/kg	60%	104.2 s		
O=C1C(Cl)C(c2ccccc2Br)N1c1nnc(Cn2c3ccccc3c3ccccc32)s1 (stereo not drawn)	> 1000 mg/kg	80%	98 s		
O=C1CSC(c2ccccc2Br)N1c1nnc(Cn2c3ccccc3c3ccccc32)s1 (stereo not drawn)	> 1600 mg/kg	90%	96 s		
COc1cc(C2C(Cl)C(=O)N2c2nnc(Cn3c4ccccc4c4ccccc43)s2)ccc1O (stereo not drawn)	> 1000 mg/kg	70%	102.4 s		
COc1cc(/C=N/c2nnc(Cn3c4ccccc4c4ccccc43)o2)ccc1O	> 1000 mg/kg	30%	112.2 s		
Brc1ccccc1/C=N/c1nnc(Cn2c3ccccc3c3ccccc32)o1	> 1000 mg/kg	30%	110.8 s		
CN(C)c1ccc(C2C(Cl)C(=O)N2c2nnc(Cn3c4ccccc4c4ccccc43)s2)cc1 (stereo not drawn)	> 1000 mg/kg	50%	106 s		
O=C1CSC(c2ccc(O)cc2)N1c1nnc(Cn2c3ccccc3c3ccccc32)s1 (stereo not drawn)	> 1000 mg/kg	60%	100.6 s		
CN(C)c1ccc(C2C(Cl)C(=O)N2c2nnc(Cn3c4ccccc4c4ccccc43)o2)cc1 (stereo not drawn)	> 1000 mg/kg	40%	100.2 s		
CN(C)c1ccc(C2SCC(=O)N2c2nnc(Cn3c4ccccc4c4ccccc43)s2)cc1 (stereo not drawn)	> 1000 mg/kg	60%	104 s		
O=C1C(Cl)C(c2ccc(O)cc2O)N1c1nnc(Cn2c3ccccc3c3ccccc32)s1 (stereo not drawn)	> 1000 mg/kg	50%	102.2 s		
Oc1ccc(/C=N/c2nnc(Cn3c4ccccc4c4ccccc43)o2)c(O)c1	> 1000 mg/kg	30%	114.8 s		
O=C1C(Cl)C(c2ccc(O)cc2O)N1c1nnc(Cn2c3ccccc3c3ccccc32)o1 (stereo not drawn)	> 1000 mg/kg	50%	106.4 s		
Oc1ccc(/C=N/c2nnc(Cn3c4ccccc4c4ccccc43)o2)cc1	> 1000 mg/kg	20%	116.4 s		
CN(C)c1ccc(/C=N/c2nnc(Cn3c4ccccc4c4ccccc43)s2)cc1	> 1000 mg/kg	40%	110.2 s		
O=C1CSC(c2ccc(O)cc2)N1c1nnc(Cn2c3ccccc3c3ccccc32)o1 (stereo not drawn)	> 1000 mg/kg	60%	104.6 s		

Compound	LD50 [1]	Activity [2]	Time [3]	Activity [4]	Time [5]
O=C1CSC(c2ccccc2Br)N1c1nnc(Cn2c3ccccc3c3ccccc32)o1 (stereo not drawn)	> 1000 mg/kg	70%	96.6 s		
O=C(CCCN1CCC(O)(c2ccc(Cl)cc2)CC1)c1ccc(F)cc1 [HALOPERIDOL]				0%	
Oc1ccc(/C=N/c2nnc(Cn3c4ccccc4c4ccccc43)s2)c(O)c1	> 1000 mg/kg	50%	108.6 s		
Oc1ccc(/C=N/c2nnc(Cn3c4ccccc4c4ccccc43)s2)cc1	> 1000 mg/kg	40%	108.8 s		
CC(O)CO (stereo not drawn) [PROPYLENE GLYCOL]				0%	120 s
O=C1C(Cl)C(c2ccc(O)cc2)N1c1nnc(Cn2c3ccccc3c3ccccc32)s1 (stereo not drawn)	> 1000 mg/kg	60%	102 s		
O=C1CSC(c2ccc(O)cc2O)N1c1nnc(Cn2c3ccccc3c3ccccc32)s1 (stereo not drawn)	> 1000 mg/kg	70%	102.2 s		
COc1cc(C2SCC(=O)N2c2nnc(Cn3c4ccccc4c4ccccc43)s2)ccc1O (stereo not drawn)	> 1000 mg/kg	70%	98.8 s		
O=C1C(Cl)C(c2ccc(O)cc2)N1c1nnc(Cn2c3ccccc3c3ccccc32)o1 (stereo not drawn)	> 1000 mg/kg	40%	104.6 s		
O=C1C(Cl)C(c2ccccc2Br)N1c1nnc(Cn2c3ccccc3c3ccccc32)o1 (stereo not drawn)	> 1000 mg/kg	60%	98.8 s		
COc1cc(C2C(Cl)C(=O)N2c2nnc(Cn3c4ccccc4c4ccccc43)o2)ccc1O (stereo not drawn)	> 1000 mg/kg	50%	102.4 s		
O=C1CSC(c2ccc(O)cc2O)N1c1nnc(Cn2c3ccccc3c3ccccc32)o1 (stereo not drawn)	> 1000 mg/kg	60%	104.4 s		
COc1cc(/C=N/c2nnc(Cn3c4ccccc4c4ccccc43)s2)ccc1O	> 1000 mg/kg	50%	106.8 s		
CN(C)c1ccc(/C=N/c2nnc(Cn3c4ccccc4c4ccccc43)o2)cc1	> 1000 mg/kg	20%	114 s		
COc1cc(C2SCC(=O)N2c2nnc(Cn3c4ccccc4c4ccccc43)o2)ccc1O (stereo not drawn)	> 1000 mg/kg	70%	102.8 s		
Brc1ccccc1/C=N/c1nnc(Cn2c3ccccc3c3ccccc32)s1	> 1000 mg/kg	60%	106.8 s		

Reference: ChEMBL document CHEMBL1177859, “Synthesis and antipsychotic and anticonvulsant activity of some new substituted oxa/thiadiazolylazetidinonyl/thiazolidinonylcarbazoles” (Eur J Med Chem, 2010)
